Blank lines part the entries; values can stand above or below the molecule they belong to.
How the values were obtained:
[1] = Drug accumulation in mitochondria of human T24 cells at 500 nM formulated with 1% tween 80 solution after 24 hrs by mitotracker red based fluorimetry; type: ADME; settings: t-24, 24 h, 0.5 µM
[2] = Drug uptake in human UM-UC-3 cells assessed as increase in gray value intensity at 500 nM after 48 hrs in presence of gleevec by Hoechst 33342 staining based fluorescence microscopy; type: ADME, cell-based; settings: umuc3, 24 h, 0.5 µM, in the assay text read “after 24 hrs” for “after 48 hrs”
Outline: (§1)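 Cells plated at 100k per well, grown to 80% confluency, refreshed, then incubated 24 h with PS at 500 nM with or without Gleevec 5 µM. Washed twice with PBS, Hoechst 33342 added, imaged by fluorescence microscopy; grey value normalized to cell number, triplicate groups and images.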

[3] = Drug accumulation in mitochondria of human UM-UC-3 cells at 500 nM formulated with 2% pluronic F-127 solution after 24 hrs by mitotracker red based fluorimetry; type: ADME; settings: umuc3, 24 h, 0.5 µM
[4] = Drug uptake in human T24 cells xenografted in SCID mouse at 0.47 umol/kg formulated with 1% tween 80 solution and measured at 24 hrs post injection by IVIS analysis; type: ADME, cell-based, T-24; settings: in vivo
Outline: (§2)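 SCID mice (3/group) bearing UMUC3 or T24 tumors of 4–5 mm injected with PS at 0.47 µmol/kg in Tween80 or Pluronic F-127. Tumor, liver and skin fluorescence followed by IVIS optical imaging (ex 675 nm, em 720) at several time points including 24 h.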

T-24 [5] = experiment: Photo-activated cytotoxicity against human T24 cells assessed as reduction in cell viability preincubated for 24 hrs followed by 1 J/cm2 light irradiation and measured after 48 hrs formulated with 2% pluronic F-127 solution by MTT assay; type: functional, cell-based; settings: T-24, light or radiation study
Outline: (§3)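 Cells plated at 10k per well, allowed 24 h to adhere, then PS added in two-fold dilutions from 1 µM top for 24 h. Irradiated at 665 nm, 1.0 J/cm2 at 3.2 mW/cm2. Viability by MTT 48 h after PDT: about 2 h incubation, formazan dissolved in DMSO, absorbance at 570 nm.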

[6] = Drug accumulation in mitochondria of human T24 cells at 500 nM formulated with 2% pluronic F-127 solution after 24 hrs by mitotracker red based fluorimetry; type: ADME; settings: t-24, 24 h, 0.5 µM
[7] = Drug accumulation in lysosomes of human T24 cells at 500 nM formulated with 2% pluronic F-127 solution after 24 hrs by lysosphere green based fluorimetry; type: ADME, subcellular, Lysosome; settings: t-24, 24 h, 0.5 µM
UMUC3 [8] = experiment: Anti-tumor activity against human UM-UC-3 cells xenografted in SCID mouse assessed as tumor cure at 0.47 umol/kg, iv in presence of 135 J/cm2 light irradiation at 24 hrs post injection and measured at day 60; type: functional
Outline: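 UMUC-3 cells implanted in right flank of SCID mice; at 4–5 mm tumors, PS given i.v. at 0.47 µmol/kg. Tumors exposed to 665 nm light, 135 J/cm2 at 75 mW/cm2, 24 h post-injection. Tumor regrowth monitored daily; mice euthanized at >400 mm3; tumor-free status scored at day 60.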

[9] = Drug uptake in human UM-UC-3 cells assessed as increase in gray value intensity at 1 uM pretreated for 24 hrs followed by compound washout and measured after 4 hrs by Hoechst 33342 staining based fluorescence microscopy; type: ADME, cell-based; settings: umuc3, 4 h
Outline: (§4)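 Cells pre-incubated 24 h with free erlotinib before PS addition. Legend describes PS at 1 uM or erlotinib at 3 uM for 4 h, then three warm PBS washes. Imaged by fluorescence microscopy; grey value per field normalized to cell count, triplicate wells, each imaged in triplicate.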

[10] = Drug accumulation in lysosomes of human UM-UC-3 cells at 500 nM formulated with 1% tween 80 solution after 24 hrs by lysosphere green based fluorimetry; type: ADME, subcellular, Lysosome; settings: umuc3, 24 h, 0.5 µM
[11] = Drug uptake in human UM-UC-3 cells assessed as increase in gray value intensity at 500 nM after 48 hrs in absence of gleevec by Hoechst 33342 staining based fluorescence microscopy; type: ADME, cell-based; settings: umuc3, 24 h, 0.5 µM, in the assay text read “24 hrs” for “48 hrs”; outline: as §1
[12] = Stability at -20 degC for 2 months; type: physicochemical; settings: 1461 h
Outline: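 Formulated PS stored at -4 °C or -20 °C for two months; checked for precipitation and pH change.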

[13] = Drug uptake in human UM-UC-3 cells xenografted in SCID mouse at 0.47 umol/kg formulated with 1% tween 80 solution and measured at 24 hrs post injection by IVIS analysis; type: ADME, cell-based, UMUC3; settings: in vivo; outline: as §2
[14] = Drug accumulation in mitochondria of human UM-UC-3 cells at 500 nM formulated with 1% tween 80 solution after 24 hrs by mitotracker red based fluorimetry; type: ADME; settings: umuc3, 24 h, 0.5 µM
UMUC3 [15] = experiment: Induction of apoptosis in human UM-UC-3 cells assessed as increase in apoptotic cells at 1 uM in absence of light by Annexin V/propidium iodide-staining based flow cytometry; type: cell-based; settings: umuc3, 1 µM
[16] = Drug uptake in human T24 cells xenografted in SCID mouse at 0.47 umol/kg formulated with 2% pluronic F-127 solution and measured at 24 hrs post injection by IVIS analysis; type: ADME, cell-based, T-24; settings: in vivo; outline: as §2
[17] = Stability at -4 degC for 2 months; type: physicochemical; settings: 1461 h
Outline: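 Photosensitizer formulations in Tween80 or Pluronic F-127 were stored at -4 °C, alongside a -20 °C set, for two months. Stability was judged by visible precipitation and change in pH.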

[18] = Drug accumulation in lysosomes of human T24 cells at 500 nM formulated with 1% tween 80 solution after 24 hrs by lysosphere green based fluorimetry; type: ADME, subcellular, Lysosome; settings: t-24, 24 h, 0.5 µM
[19] = Drug accumulation in human UM-UC-3 cells at 500 nM formulated with 2% pluronic F-127 solution after 24 hrs by CARY-fluorimetry; type: ADME, cell-based; settings: umuc3, 24 h, 0.5 µM
[20] = Drug uptake in human UM-UC-3 cells xenografted in SCID mouse at 0.47 umol/kg formulated with 2% pluronic F-127 solution and measured at 24 hrs post injection by IVIS analysis; type: ADME, cell-based, UMUC3; settings: in vivo; outline: as §2
UMUC3 [21] = experiment: Photo-activated cytotoxicity against human UM-UC-3 cells assessed as reduction in cell viability preincubated for 24 hrs followed by 1 J/cm2 light irradiation and measured after 48 hrs formulated with 2% pluronic F-127 solution by MTT assay; type: functional, cell-based; settings: UMUC3, light or radiation study; outline: as §3
[22] = Drug accumulation in lysosomes of human UM-UC-3 cells at 500 nM formulated with 2% pluronic F-127 solution after 24 hrs by lysosphere green based fluorimetry; type: ADME, subcellular, Lysosome; settings: umuc3, 24 h, 0.5 µM
[23] = Drug accumulation in human UM-UC-3 cells at 500 nM formulated with 1% tween 80 solution after 24 hrs by CARY-fluorimetry; type: ADME, cell-based; settings: umuc3, 24 h, 0.5 µM
[24] = Drug uptake in human T24 cells assessed as increase in gray value intensity at 1 uM pretreated for 24 hrs followed by compound washout and measured after 4 hrs by Hoechst 33342 staining based fluorescence microscopy; type: ADME, cell-based; settings: t-24, 4 h; outline: as §4
T-24 [25] = experiment: Photo-activated cytotoxicity against human T24 cells assessed as reduction in cell viability preincubated for 24 hrs followed by 1 J/cm2 light irradiation and measured after 48 hrs formulated with 1% tween 80 solution by MTT assay; type: functional, cell-based; settings: T-24, light or radiation study; outline: as §3
UMUC3 [26] = experiment: Induction of oxidative stress in human UM-UC-3 cells assessed as increase in ROS production at 1 uM in presence of 1 J/cm2 light irradiation and measured at 20 min post light exposure by DCFDA-fluorescence based assay relative to control; type: functional
Outline: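 UMUC3 cells at 10k per well; after 24 h, PS added at 1 µM for 24 h (Tween80 formulation). DCFDA 1 µM for 20 min, fluorescence read (ex 492, em 517). Then 665 nm light, 1 J total at 3.2 mW/cm2, and read again. No-DCFDA background subtracted; 0.05% H2O2 control wells.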

UMUC3 [27] = experiment: Photo-activated cytotoxicity against human UM-UC-3 cells assessed as reduction in cell viability preincubated for 24 hrs followed by 1 J/cm2 light irradiation and measured after 48 hrs formulated with 1% tween 80 solution by MTT assay; type: functional, cell-based; settings: UMUC3, light or radiation study; outline: as §3
T-24 [28] = experiment: Induction of apoptosis in human T24 cells assessed as increase in apoptotic cells at 1 uM in absence of light by Annexin V/propidium iodide-staining based flow cytometry; type: cell-based; settings: t-24, 1 µM
[29] = Drug uptake in human UM-UC-3 cells xenografted in SCID mouse at 50 uCi, iv measured at 110 min post injection by PET imaging analysis; settings: in vivo

Drug uptake [1]: Active
Drug uptake [2]: Not Active
Drug uptake [3]: Active
Drug uptake [4]: Active
Drug uptake [6]: Active
Drug uptake [7]: Active
Drug uptake [9]: Not Active
Drug uptake [10]: Active
Drug uptake [11]: Not Active
Stability [12]: Stable
Drug uptake [13]: Active
Drug uptake [14]: Active
Drug uptake [16]: Active
Stability [17]: Stable
Drug uptake [18]: Active
Drug uptake [19]: Active
Drug uptake [20]: Active
Drug uptake [22]: Active
Drug uptake [23]: Active
Drug uptake [24]: Active
Structure (SMILES): CCC1=C(C)c2cc3[nH]c(cc4nc(c5c6[nH]c(cc1n2)c(C)c6C(=O)C5)[C@@H](CCC(=O)NCc1cccc(C#Cc2cccc(Nc5ncnc6cc(OCCOC)c(OCCOC)cc56)c2)c1)[C@@H]4C)c(C)c3C(C)OCc1cccc([127I])c1 (some centres undefined)
IC50 (T-24 [5]): 0.315 µM
Activity (UMUC3 [8]): 55%
Activity (UMUC3 [15]): Non-Toxic
IC50 (UMUC3 [21]): 0.0584 µM
IC50 (T-24 [25]): 0.137 µM
fold change (FC) (UMUC3 [26]): 4.5
IC50 (UMUC3 [27]): 0.0364 µM
Activity (T-24 [28]): Non-Toxic

Drug uptake [29]: Not Active
Structure (SMILES): OC[C@H]1OC(O)[C@H]([18F])[C@@H](O)[C@@H]1O (some centres undefined) [FLUDEOXYGLUCOSE F 18]

From ChEMBL document CHEMBL4400542, “Epidermal Growth Factor Receptor-Targeted Multifunctional Photosensitizers for Bladder Cancer Imaging and Photodynamic Therapy” (J Med Chem, 2019)
